Assay results published in PMC6767012 (Clinical Pharmacology in Drug Development, 2018).
Read-outs that look alike come from different tables or passages of the source.

Experiments:
[1] = system: ALK resistance mutations; conditions: nonclinical studies; cited from earlier work
[2] = format: in vivo, human; conditions: single oral 180 mg; for Effect of high-fat meal on total exposure (AUC): fed vs fasted; for Reduction of Cmax under fed versus fasted conditions: high-fat meal; for half-life: t1/2 (terminal elimination half-life)
[3] = single oral 180-mg dose, healthy subjects; cited from earlier work
[4] = system: CYP2C8 and CYP3A4; conditions: human liver microsomes and hepatocytes; cited from earlier work
[5] = system: ALK+ NSCLC; conditions: 180 mg orally once daily with 7-day lead-in at 90 mg; crizotinib-refractory ALK+ NSCLC; cited from earlier work
[6] = Food effect study: safety and tolerability; format: in vivo, human; conditions: for Incidence of treatment-emergent adverse events (TEAEs): single oral 180 mg, healthy subjects
Method in brief: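 Phase 1, single-centre, randomised, open-label, 2-period, 2-sequence crossover in healthy nonsmoking adults aged 18–55, BMI 18–30 kg/m2, at least 50 kg. Single morning oral dose (2 × 90-mg tablets) with about 240 mL water, after an overnight fast of at least 10 h, or with a standardised high-fat meal 30 ± 5 min before dosing. Washout at least 16 days. Adverse events were tracked until 7 days after the last dose, alongside vital signs, haematology, chemistry, urinalysis, physical exams and 12-lead ECG.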

[7] = cited from earlier work
[8] = healthy subjects; cited from earlier work
[9] = cited from earlier work; remark: listed apart in the source
[10] = patients with advanced ALK+ NSCLC; cited from earlier work

## COc1cc(N2CCC(N3CCN(C)CC3)CC2)ccc1Nc1ncc(Cl)c(Nc2ccccc2P(C)(C)=O)n1 [Brigatinib]
[1]
  Activity against all ALK resistance mutations tested: potent activity
[2]
  Effect of high-fat meal on total exposure (AUC): no effect
  Reduction of Cmax under fed versus fasted conditions: 13%
[2]; listed as brigatinib
  Effect of high-fat meal on total exposure (AUC): similar
  Reduction of Cmax under fed versus fasted conditions: approximately 13%
[2]; human, plasma, po, 180 mg, Geometric mean (% CV), fasted, N = 21
  Cmax: 701 ng/mL
[2]; human, plasma, po, 180 mg, Geometric mean (% CV), fed (high-fat meal), N = 24
  Cmax: 605 ng/mL
[2]; human, plasma, po, 180 mg, Mean (SD), fed (high-fat meal), healthy subjects, N = 24
  Cmax: 622 ng/mL
[2]; human, plasma, po, 180 mg, Tmax, Median (minimum-maximum), fed (high-fat meal), N = 24
  Tmax: 5 h
[2]; human, plasma, po, 180 mg, Mean (SD), fasted, N = 21
  half-life: 31 h
[2]; human, plasma, po, 180 mg, Mean (SD), fed (high-fat meal), N = 24
  half-life: 31.1 h
[3]
  Administered dose excreted in the feces: 65%
  Administered dose excreted in the urine: 25%
[4]
  Metabolizing enzymes: cytochrome P450 (CYP)2C8 and CYP3A4
[5]
  Confirmed objective response rate: 56%
  Median progression-free survival: 16.7 months
[6]; fasted
  Subjects with cough: 24%
  Subjects with headache: 14%
  Subjects with nausea: 14%
  Subjects with somnolence: 14%
  Incidence of treatment-emergent adverse events (TEAEs): 48%
[6]; fasted and fed
  Abnormalities in laboratory findings, vital signs, ECGs, or physical examination: no clinically significant abnormalities
  Deaths or serious TEAEs: No deaths or serious TEAEs
  Intensity of TEAEs: mild
[6]; fed
  Subjects with headache: 4%
  Subjects with nausea: 4%
  Subjects with somnolence: 4%
[6]; fed (high-fat meal)
  Incidence of treatment-emergent adverse events (TEAEs): 46%
[7]; 60 mg to 240 mg once daily
  Steady-state systemic exposure versus dose: dose proportional
[7]; 180 mg orally once daily
  Geometric mean apparent oral clearance at steady-state: 10.6 L/h
  Mean plasma elimination half-life: 25 h

## C[C@@H](Oc1cc(-c2cnn(C3CCNCC3)c2)cnc1N)c1c(Cl)ccc(F)c1Cl [Crizotinib]
[8]
  Decrease of exposure (both Cmax and AUC) following a high-fat meal: 14%

## Cc1cc(Nc2ncc(Cl)c(Nc3ccccc3S(=O)(=O)C(C)C)n2)c(OC(C)C)cc1C1CCNCC1 [ceritinib]
[9]
  Effect of food on exposure: increases exposure
[10]
  Cmax and AUC0–24 of 450 mg taken with food versus 750 mg fasted: comparable
  Incidence of gastrointestinal toxicities, 450 mg with food versus 750 mg fasted: lower incidence
